The test system of assay [1] is Cavia porcellus. The experiment in a line: Shut down time of distension induced rhythmic bladder contractions in urethane anesthetized guinea pigs after a intravenous dose of 0.3 mg/kg of the compound. The assay is classed as functional. A digest of the protocol:
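Urethane-anesthetized guinea pigs; saline (39 °C) infused stepwise (0.2 mL) into the bladder via a dome needle until rhythmic isovolumetric contractions appeared. Compound in DMSO (0.05 mL/100 g) given iv at 0.3 mg/kg. Shutdown time (interval between contractions, 30 min cutoff) reported as mean ± SE, compared with the vehicle group mean by Dunnett's test.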

Assay [2] relates to Cavia porcellus. The experiment in a line: In vivo inhibition of capsaicin-induced plasma extravasation in the trachea of guinea pigs after peroral administration. The class given is functional. Particulars: po, read-out: ID50 (the source's name). In outline: (§1)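 Male Hartley guinea pigs (n = 5–8) under pentobarbital 35 mg/kg ip. Compound given iv 5 min, or orally 60 min, before iv capsaicin (150 µg/kg) plus Evans blue (20 mg/kg) in ethanol-saline 3:7. After 10 min, animals were perfused with saline and the trachea weighed.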

For assay [3], the system named is Cavia porcellus. Briefly: Effective dose that increased the bladder volume threshold of urethane anesthetized guinea pigs by 30%. The class given is functional. In outline:
(§2)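 Urethane-anesthetized guinea pigs; bladder volume threshold read before dosing (mean of last two stable trials as control) and again 10 min after iv injection. Compound in 80% DMSO, 0.1 mL/100 g body weight. Effect given as % rise in volume threshold over predrug value; ED30 is the dose raising threshold by 30%, with 6–12 animals per dose and 95% confidence limits.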

For the next assay, the target named is Substance-P receptor (Homo sapiens, UniProt P25103). Briefly: Tachykinin receptor 1 antagonistic activity as ability to inhibit [125I]BH-SP binding in human IM-9 cells (lymphoblast cells). The class given is cell-based.
Sequence of Substance-P receptor (P25103 whole entry): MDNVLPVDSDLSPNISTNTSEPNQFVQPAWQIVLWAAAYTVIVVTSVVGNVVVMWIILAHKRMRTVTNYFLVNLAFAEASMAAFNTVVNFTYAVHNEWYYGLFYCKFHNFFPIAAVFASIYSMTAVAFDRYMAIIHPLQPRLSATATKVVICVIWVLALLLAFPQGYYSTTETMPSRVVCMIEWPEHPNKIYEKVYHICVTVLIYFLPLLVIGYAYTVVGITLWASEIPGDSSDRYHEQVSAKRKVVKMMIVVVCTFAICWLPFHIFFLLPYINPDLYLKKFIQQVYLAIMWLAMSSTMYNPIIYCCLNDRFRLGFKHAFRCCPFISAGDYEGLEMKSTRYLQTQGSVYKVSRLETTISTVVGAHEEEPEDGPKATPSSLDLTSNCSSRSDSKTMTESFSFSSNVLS
The subject of assay [4] is Cavia porcellus. Briefly: Inhibition of capsaicin-induced plasma extravasation in guinea pig trachea by peroral administration. Particulars: po, read-out: ID50 (the source's name). The class given is functional. A digest of the protocol:
as §1

The subject of assay [5] is Cavia porcellus. The experiment in a line: In vivo inhibition of capsaicin-induced plasma extravasation in the trachea of guinea pigs after intravenous administration. The class given is functional. A digest of the protocol:
as §1

Assay [6] has as its system Cavia porcellus. Briefly: Increased bladder volume threshold in urethane anesthetized guinea pigs by 30%. The class given is functional. A digest of the protocol: as §2

pIC50: −log10 of the molar value. Several values for one entry are separate records, joined by “and”; a condition that tells them apart may be missing. Equal entries are not always repeated.

In the assay on Cavia porcellus [1], `Cc1ccc(-c2c3n(c(=O)c4ncccc24)C[C@@H](C)CN(Cc2cc(C(F)(F)F)cc(C(F)(F)F)c2)C3=O)cc1` gave a Shutdown time of 17.9 min. The ED50 in the assay on Cavia porcellus [2] was 0.033 mg/kg. Further, the ED30 with Cavia porcellus [3] is 0.16 mg/kg.
Turning to `Cc1ccc(-c2c3n(c(=O)c4ncccc24)CCCN(Cc2cc(C(F)(F)F)cc(C(F)(F)F)c2)C3=O)cc1`, the Shutdown time in the assay with Cavia porcellus [1] is 10.1 min. This compound showed a pIC50 on Substance-P receptor of 9.07. The ED50 in the assay with Cavia porcellus [4] was found to be 0.073 mg/kg. In the assay on Cavia porcellus [3], this compound registered an ED30 of 0.37 mg/kg.
`Cc1ccc(-c2c3n(c(=O)c4ncccc24)C[C@H](C)CN(Cc2cc(C(F)(F)F)cc(C(F)(F)F)c2)C3=O)cc1` registered a Shutdown time with Cavia porcellus [1] of 5.9 min. On Substance-P receptor, the pIC50 is 8.02.
With `Cc1ccc(-c2c3n(c(=O)c4ncccc24)CCCCCN(Cc2cc(C(F)(F)F)cc(C(F)(F)F)c2)C3=O)cc1`, the Shutdown time with Cavia porcellus [1] is 17.1 min. In addition, the ED50 in the assay with Cavia porcellus [2] came to 0.04 mg/kg. Further, on Substance-P receptor, the pIC50 is 8.74. In the assay on Cavia porcellus [3], this compound returned an ED30 of 0.086 mg/kg.
In turn, `Cc1ccc(-c2c3n(c(=O)c4ncccc24)CCN(Cc2cc(C(F)(F)F)cc(C(F)(F)F)c2)C3=O)cc1` gave a pIC50 at Substance-P receptor of 8.64.
Take `Cc1ccc(-c2c3n(c(=O)c4ncccc24)CC[C@@H](C)CN(Cc2cc(C(F)(F)F)cc(C(F)(F)F)c2)C3=O)cc1` (stereo in doubt; (aR,9R)-8b): the Shutdown time with Cavia porcellus [1] is on record as 21.8 min. The same compound displayed an ID50 with Cavia porcellus [5] of 0.0043 mg/kg. In the assay with Cavia porcellus [2], the ED50 was 0.033 mg/kg. In the assay on Cavia porcellus [3], the ED30 amounted to 0.051 mg/kg.
For the compound `Cc1ccc(-c2c3n(c(=O)c4ncccc24)CC[C@@H](C)CN(Cc2cc(C(F)(F)F)cc(C(F)(F)F)c2)C3=O)cc1` (stereo in doubt; (aS,9R)-8b), the ID50 with Cavia porcellus [5] was 0.026 mg/kg.
The compound `Cc1ccc(-c2c3n(c(=O)c4ncccc24)CC[C@H](C)CN(Cc2cc(C(F)(F)F)cc(C(F)(F)F)c2)C3=O)cc1` (stereo in doubt; (aS,9S)-8b) [7-(3,5-BIS-TRIFLUOROMETHYL-BENZYL)-9-METHYL-5-P-TOLYL-8,9,10,11-TETRAHYDRO-7H-1,7,11A-TRIAZA-CYCLOOCTA[B]NAPHTHALENE-6,12-DIONE (ATROPISOMERIC MIX)] had a Shutdown time with Cavia porcellus [1] of 6.7 min. Also, the ED50 in the assay with Cavia porcellus [5] (Cavia porcellus, Plasma, iv, read-out: ID50 (the source's name)) is greater than 0.3 mg/kg.
On to `Cc1ccc(-c2c3n(c(=O)c4ncccc24)CCCCN(Cc2cc(C(F)(F)F)cc(C(F)(F)F)c2)C3=O)cc1` [7-(3,5-BIS-TRIFLUOROMETHYL-BENZYL)-5-P-TOLYL-8,9,10,11-TETRAHYDRO-7H-1,7,11A-TRIAZA-CYCLOOCTA[B]NAPHTHALENE-6,12-DIONE (ATROPISOMERIC MIX)], for which the Shutdown time in the assay on Cavia porcellus [1] (0.3 mg/kg) was 7.4 min and 19.2 min and 15.7 min. For the same compound, the ED50 with Cavia porcellus [2] was 0.019 mg/kg. This compound also had an ED30 in the assay on Cavia porcellus [3] of 0.066 mg/kg.
As to `Cc1ccc(-c2c(C(=O)N(C)Cc3cc(C(F)(F)F)cc(C(F)(F)F)c3)n(C)c(=O)c3ncccc23)cc1` [7-METHYL-8-OXO-5-P-TOLYL-7,8-DIHYDRO-[1,7]NAPHTHYRIDINE-6-CARBOXYLIC ACID (3,5-BIS-TRIFLUOROMETHYL-BENZYL)-METHYL-AMIDE (STRUCTURAL MIX)], the Shutdown time in the assay on Cavia porcellus [1] (0.3 mg/kg) is 12.9 min [middle of 4 runs]. Besides, in the assay with Cavia porcellus [2], the ED50 was found to be 0.11 mg/kg. In addition, the ED30 in the assay on Cavia porcellus [6] is 0.1 mg/kg.

By pIC50 is commonly meant −log10 of the IC50, conventionally taken in molar units.

For the origin of these results see ChEMBL document CHEMBL1132279, “Axially chiral 1,7-naphthyridine-6-carboxamide derivatives as orally active tachykinin NK(1) receptor antagonists: synthesis, antagonistic activity, and effects on bladder functions” (J Med Chem, 1999).
